ChEMBL document CHEMBL1154945, “Decahydroisoquinoline derivatives as novel non-peptidic, potent and subtype-selective somatostatin sst(3) receptor antagonists” (Bioorg Med Chem Lett, 2010)

How the values were obtained:
[1] = molecular target: T1, Somatostatin receptor type 3 (Homo sapiens, UniProt P32745); test: Binding affinity to human SST3 receptor
[2] = molecular target: Somatostatin receptor type 1 (Homo sapiens, UniProt P30872); test: Binding affinity to human SST1 receptor
Homo sapiens [3] = species: Homo sapiens; test: Selectivity for human SST3 over human SST2
[4] = molecular target: Somatostatin receptor type 1 (Rattus norvegicus, UniProt P28646); test: Displacement of [125I]SRIF-14 from rat cortex membrane SST1 receptor
[5] = molecular target: Somatostatin receptor type 2 (Rattus norvegicus, UniProt P30680); test: Displacement of [125I]SRIF-14 from rat cortex membrane SST2 receptor
[6] = molecular target: Somatostatin receptor type 2 (Homo sapiens, UniProt P30874); test: Binding affinity to human SST2 receptor
[7] = molecular target: Somatostatin receptor type 5 (Homo sapiens, UniProt P35346); test: Binding affinity to human SST5 receptor
Homo sapiens [8] = species: Homo sapiens; test: Selectivity for human SST3 over human SST5
[9] = molecular target: Somatostatin receptor type 4 (Homo sapiens, UniProt P31391); test: Binding affinity to human SST4 receptor
Homo sapiens [10] = species: Homo sapiens; test: Selectivity for human SST3 over human SST4
Homo sapiens [11] = species: Homo sapiens; test: Selectivity for human SST3 over human SST1
[12] = molecular target: T1, Somatostatin receptor type 3; test: Antagonist activity at human recombinant SST3 receptor expressed in CHO cells assessed as inhibition of SRIF14-induced cAMP accumulation; format: functional, cell-based
Procedure, shortened: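 cAMP-based functional assay with human recombinant sst3 receptors expressed in CHO cells; test agent's antagonism of SRIF-14 response measured, pKB derived; n = 6.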

Somatostatin receptor type 4, sequence (P31391 whole entry): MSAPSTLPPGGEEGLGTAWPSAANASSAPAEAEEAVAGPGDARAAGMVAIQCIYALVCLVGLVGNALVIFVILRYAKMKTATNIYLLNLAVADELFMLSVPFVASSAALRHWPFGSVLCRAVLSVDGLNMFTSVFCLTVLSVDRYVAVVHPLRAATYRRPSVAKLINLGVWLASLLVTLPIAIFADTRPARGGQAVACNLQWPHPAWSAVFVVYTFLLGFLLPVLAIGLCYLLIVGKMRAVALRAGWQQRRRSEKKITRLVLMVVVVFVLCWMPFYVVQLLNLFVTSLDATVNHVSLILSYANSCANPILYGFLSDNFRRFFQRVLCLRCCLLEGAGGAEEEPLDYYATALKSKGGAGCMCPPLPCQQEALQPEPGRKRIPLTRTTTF
Somatostatin receptor type 2 (Homo sapiens, UniProt P30874), sequence (P30874 whole entry): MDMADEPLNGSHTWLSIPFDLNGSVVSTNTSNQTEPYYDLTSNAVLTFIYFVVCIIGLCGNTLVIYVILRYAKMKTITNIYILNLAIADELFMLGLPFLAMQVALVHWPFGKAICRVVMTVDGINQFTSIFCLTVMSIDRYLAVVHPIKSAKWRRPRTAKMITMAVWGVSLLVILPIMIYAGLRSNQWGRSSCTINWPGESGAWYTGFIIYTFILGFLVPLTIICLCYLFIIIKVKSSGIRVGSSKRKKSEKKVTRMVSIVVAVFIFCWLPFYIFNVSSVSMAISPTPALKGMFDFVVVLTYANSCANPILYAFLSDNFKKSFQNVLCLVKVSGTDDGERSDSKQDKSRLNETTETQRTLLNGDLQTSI
Somatostatin receptor type 2 (Rattus norvegicus, UniProt P30680), sequence (P30680 whole entry): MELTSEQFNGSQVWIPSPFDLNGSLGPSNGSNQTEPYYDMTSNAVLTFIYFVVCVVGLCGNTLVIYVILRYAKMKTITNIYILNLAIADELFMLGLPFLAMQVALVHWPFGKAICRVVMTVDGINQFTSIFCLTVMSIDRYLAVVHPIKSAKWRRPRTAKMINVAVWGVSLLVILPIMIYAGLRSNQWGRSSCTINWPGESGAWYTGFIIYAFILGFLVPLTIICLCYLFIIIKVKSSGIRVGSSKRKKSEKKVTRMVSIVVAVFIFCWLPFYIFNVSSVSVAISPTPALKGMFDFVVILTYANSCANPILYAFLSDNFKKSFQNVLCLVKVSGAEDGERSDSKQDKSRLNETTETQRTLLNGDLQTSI
Somatostatin receptor type 5, sequence (P35346 whole entry): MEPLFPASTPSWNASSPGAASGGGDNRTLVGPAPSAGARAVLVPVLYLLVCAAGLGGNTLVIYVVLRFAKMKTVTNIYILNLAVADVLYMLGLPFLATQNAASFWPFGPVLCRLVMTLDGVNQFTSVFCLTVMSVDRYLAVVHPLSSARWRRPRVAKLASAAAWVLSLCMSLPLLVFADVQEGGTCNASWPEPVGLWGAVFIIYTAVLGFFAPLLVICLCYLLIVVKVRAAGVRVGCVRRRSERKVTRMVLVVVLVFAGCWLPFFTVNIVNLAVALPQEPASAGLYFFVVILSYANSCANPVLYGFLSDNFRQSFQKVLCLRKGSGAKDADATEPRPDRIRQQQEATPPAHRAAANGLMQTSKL
T1 sequence (P32745 whole entry): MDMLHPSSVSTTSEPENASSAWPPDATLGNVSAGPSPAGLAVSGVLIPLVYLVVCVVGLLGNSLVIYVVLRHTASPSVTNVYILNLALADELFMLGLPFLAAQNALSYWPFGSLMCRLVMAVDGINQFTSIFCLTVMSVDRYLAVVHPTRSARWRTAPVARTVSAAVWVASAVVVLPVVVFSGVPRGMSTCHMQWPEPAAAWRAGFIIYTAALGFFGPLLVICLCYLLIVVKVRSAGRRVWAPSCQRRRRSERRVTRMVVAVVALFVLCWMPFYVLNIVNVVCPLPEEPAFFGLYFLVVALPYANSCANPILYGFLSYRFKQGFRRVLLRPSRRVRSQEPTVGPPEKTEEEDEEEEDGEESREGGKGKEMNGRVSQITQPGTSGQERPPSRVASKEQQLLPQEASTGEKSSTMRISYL
Somatostatin receptor type 1 (Homo sapiens, UniProt P30872), sequence (P30872 whole entry): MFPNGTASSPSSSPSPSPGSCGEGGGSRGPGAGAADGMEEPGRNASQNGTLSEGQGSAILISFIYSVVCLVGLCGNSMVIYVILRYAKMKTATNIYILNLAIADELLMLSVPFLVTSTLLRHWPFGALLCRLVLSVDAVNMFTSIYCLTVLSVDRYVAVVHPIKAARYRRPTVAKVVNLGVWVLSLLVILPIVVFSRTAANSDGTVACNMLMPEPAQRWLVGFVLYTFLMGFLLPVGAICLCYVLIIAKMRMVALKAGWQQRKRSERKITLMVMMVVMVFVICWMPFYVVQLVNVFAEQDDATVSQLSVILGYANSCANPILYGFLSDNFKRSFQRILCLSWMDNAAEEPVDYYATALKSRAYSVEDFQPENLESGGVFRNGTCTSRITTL
Somatostatin receptor type 1 (Rattus norvegicus, UniProt P28646), sequence (P28646 whole entry): as the sequence (P30872 whole entry) above, with S8P, S11T, P16S, S20G, G25V, G26C, A32S, A45S, T385A, T389S counted along it

Question: How did the Kd [1] turn out when `CC(Cc1ccc2c(c1)OCO2)CN1CC2CCCCC2C(C(=O)N2CCN(c3cccc(C(F)(F)F)n3)CC2)C1` (centres undefined) was run?
Answer: 741 nM

Question: What does the source list for `C[C@@H](Cc1ccc2nsnc2c1)CN1C[C@@H]2CCCC[C@@H]2[C@H](C(=O)N2CCN(c3ccc(F)c(F)c3)CC2)C1`?
Answer: Kd [2]: 1550 nM; Ratio (Homo sapiens [3]): > 150; Kd [1]: 7.76 nM; Kd [4]: 1170 nM; Kd [5]: 151 nM; Kd [6]: 3550 nM; Kd [7]: 1660 nM; Ratio (Homo sapiens [8]): > 150; Kd [9]: 1020 nM; Ratio (Homo sapiens [10]): 130

Question: With `CC(Cc1ccc2c(c1)OCO2)CN1CC2CCCCC2C(C(=O)N2CCN(c3cccc(F)c3)CC2)C1` (centres undefined) as the compound, how does the Kd [1] read?
Answer: 200 nM

Question: `O=C(C1CCCN(CCC2c3ccccc3-c3ccccc32)C1)N1CCN(c2ccc([N+](=O)[O-])cc2)CC1` (racemic) was tested. Which Kd [2] did it give?
Answer: 120 nM

Question: And the Kd [1]?
Answer: 117 nM

Question: Which results are given for `CC(Cc1ccc2c(c1)OCO2)CN1C[C@@H](C(=O)N2CCN(c3ccc([N+](=O)[O-])cc3)CC2)C[C@@H]2CCCC[C@H]21` (mixture of isomers)?
Answer: Kd [2]: 537 nM; Kd [1]: 155 nM

Question: With `CC(Cc1ccc2c(c1)OCO2)CN1CC2CCCCC2C(C(=O)N2CCN(c3cccc4nccnc34)CC2)C1` (centres undefined) as the compound, how does the Kd [1] read?
Answer: 1350 nM

Question: For `CC(Cc1ccc2c(c1)OCO2)CN1CC2CCCCC2C(C(=O)N2CCN(c3ccc(C#N)cn3)CC2)C1` (centres undefined), which Kd [1] is on record?
Answer: 79.4 nM

Question: With `C[C@@H](Cc1ccc2nccnc2c1)CN1C[C@@H]2CCCC[C@@H]2[C@H](C(=O)N2CCN(c3ccc(F)c(F)c3)CC2)C1` as the compound, how does the Kd [2] read?
Answer: 2630 nM

Question: And the Kd [1]?
Answer: 10.7 nM

Question: With `CC(Cc1ccc2c(c1)OCO2)CN1CC2CCCCC2C(C(=O)N2CCN(c3ccc(F)c(F)c3)CC2)C1` (centres undefined) as the compound, how does the Kd [1] read?
Answer: 20.9 nM

Question: How did the Ratio (Homo sapiens [11]) turn out when `Cc1nc2ccc(C[C@H](C)CN3C[C@@H]4CCCC[C@@H]4[C@H](C(=O)N4CCN(c5ccc(F)c(F)c5)CC4)C3)cn2n1` was run?
Answer: 620

Question: Which results are given for `COc1ccc(C[C@@H](C)CN2C[C@H]3CCCC[C@H]3[C@@H](C(=O)N3CCN(c4ccc(F)c(F)c4)CC3)C2)cn1`?
Answer: Kd [2]: 724 nM; Kd [1]: 3630 nM; pKb [12]: 5.1; Kd [4]: 813 nM; Kd [5]: 20900 nM; Kd [6]: 38000 nM; Kd [7]: 91200 nM; Kd [9]: 6170 nM

Question: `CC(Cc1ccc2c(c1)OCO2)CN1C[C@H](C(=O)N2CCN(c3ccc([N+](=O)[O-])cc3)CC2)C[C@@H]2CCCC[C@@H]21` (mixture of isomers) was tested. Which Kd [2] did it give?
Answer: 490 nM

Question: And the Kd [1]?
Answer: 162 nM

Question: With `CC(Cc1ccc2c(c1)OCO2)CN1CC2CCCCC2C(C(=O)N2CCN(c3ccc4nccnc4n3)CC2)C1` (centres undefined) as the compound, how does the Kd [1] read?
Answer: 107 nM

Question: `COC(=O)c1cc(C[C@@H](C)CN2C[C@@H]3CCCC[C@@H]3[C@H](C(=O)N3CCN(c4ccc([N+](=O)[O-])cc4)CC3)C2)cc(C(=O)OC)c1` was tested. Which Kd [2] did it give?
Answer: 437 nM

Question: And the Kd [1]?
Answer: 2.24 nM

Question: Which Kd [2] does the source give for `CC(Cc1ccc2c(c1)OCO2)CN1C[C@@H](C(=O)N2CCN(c3ccc([N+](=O)[O-])cc3)CC2)C[C@@H]2CCCC[C@@H]21` (mixture of isomers) here?
Answer: 2450 nM

Question: And the Kd [1]?
Answer: 1230 nM

Question: Which results are given for `CCOc1ccc(C[C@H](C)CN2C[C@@H]3CCCC[C@@H]3[C@H](C(=O)N3CCN(c4ccc(F)c(F)c4)CC3)C2)cn1`?
Answer: Kd [2]: 2340 nM; Kd [1]: 14.1 nM

Question: What does the source list for `COC(=O)c1cc(CC(C)CN2CC3CCCCC3C(C(=O)N3CCN(c4ccc([N+](=O)[O-])cc4)CC3)C2)cc(C(=O)OC)c1` (racemic)?
Answer: Kd [2]: 1000 nM; Kd [1]: 2.88 nM

Question: For `CC(Cc1ccc2c(c1)OCO2)CN1CC2CCCCC2C(C(=O)N2CCN(c3ccccn3)CC2)C1` (centres undefined), which Kd [1] is on record?
Answer: 331 nM

Question: With `COC(=O)c1cc(CC(C)CN2C[C@H]3CCCC[C@H]3[C@@H](C(=O)N3CCN(c4ccc([N+](=O)[O-])cc4)CC3)C2)cc(C(=O)OC)c1` (mixture of isomers) as the compound, how does the Kd [2] read?
Answer: 2340 nM

Question: What about the Kd [1] of the same compound?
Answer: 107 nM

Question: With `COC(=O)c1cc(C[C@H](C)CN2C[C@@H]3CCCC[C@@H]3[C@H](C(=O)N3CCN(c4ccc([N+](=O)[O-])cc4)CC3)C2)cc(C(=O)OC)c1` as the compound, how does the Kd [2] read?
Answer: 933 nM

Question: What about the Kd [1] of the same compound?
Answer: 1.23 nM

Question: And the Ratio (Homo sapiens [11])?
Answer: 760

Question: What does the source list for `C[C@@H](Cc1ccc2c(c1)OCO2)CN1C[C@@H]2CCCC[C@@H]2[C@H](C(=O)N2CCN(c3ccc(F)c(F)c3)CC2)C1`?
Answer: Kd [2]: 912 nM; Kd [1]: 8.51 nM

Question: For `C[C@@H](Cc1ccc2ocnc2c1)CN1C[C@@H]2CCCC[C@@H]2[C@H](C(=O)N2CCN(c3ccc(F)c(F)c3)CC2)C1`, which Kd [2] is on record?
Answer: 1620 nM

Question: What about the Kd [1] of the same compound?
Answer: 11 nM

Question: How did the Kd [1] turn out when `CC(Cc1ccc2c(c1)OCO2)CN1CC2CCCCC2C(C(=O)N2CCN(c3ccc4nonc4n3)CC2)C1` (centres undefined) was run?
Answer: 19.5 nM

Question: `CC(Cc1ccc2c(c1)OCO2)CN1CC2CCCCC2C(C(=O)N2CCN(c3ccc(Cl)cn3)CC2)C1` (centres undefined) was tested. Which Kd [1] did it give?
Answer: 91.2 nM

Question: `Cc1nc2cc(C[C@H](C)CN3C[C@@H]4CCCC[C@@H]4[C@H](C(=O)N4CCN(c5ccc(F)c(F)c5)CC4)C3)ccc2o1` was tested. Which Kd [2] did it give?
Answer: 1380 nM

Question: What about the Ratio (Homo sapiens [3]) of the same compound?
Answer: > 150

Question: And the Kd [1]?
Answer: 3.39 nM

Question: And the Kd [4]?
Answer: 457 nM

Question: And the Kd [5]?
Answer: 229 nM

Question: What about the Kd [6] of the same compound?
Answer: 5500 nM

Question: And the Kd [7]?
Answer: 1100 nM

Question: What about the Ratio (Homo sapiens [8]) of the same compound?
Answer: > 150

Question: And the Kd [9]?
Answer: 417 nM

Question: What about the Ratio (Homo sapiens [10]) of the same compound?
Answer: 120

Question: Which Kd [1] does the source give for `CC(Cc1ccc2c(c1)OCO2)CN1CC2CCCCC2C(C(=O)N2CCN(c3cccc4nonc34)CC2)C1` (centres undefined) here?
Answer: 91.2 nM

Question: Which Kd [2] does the source give for `O=C(CCN(CCC1c2ccccc2-c2ccccc21)CC1CC1)N1CCN(c2ccc([N+](=O)[O-])cc2)CC1` here?
Answer: 77.6 nM

Question: What about the Kd [1] of the same compound?
Answer: 302 nM

Question: `CC(Cc1ccc2c(c1)OCO2)CN1CC2CCCCC2C(C(=O)N2CCN(c3cccc4nccn34)CC2)C1` (centres undefined) was tested. Which Kd [1] did it give?
Answer: 1260 nM

Question: With `Cc1cn2cc(C[C@H](C)CN3C[C@@H]4CCCC[C@@H]4[C@H](C(=O)N4CCN(c5ccc(F)c(F)c5)CC4)C3)ccc2n1` as the compound, how does the Kd [2] read?
Answer: 39.8 nM

Question: And the Kd [1]?
Answer: 107 nM

Question: And the Ratio (Homo sapiens [11])?
Answer: 0.4

Question: How did the Kd [1] turn out when `CC(Cc1ccc2c(c1)OCO2)CN1CC2CCCCC2C(C(=O)N2CCN(c3cccc(=O)n3C)CC2)C1` (centres undefined) was run?
Answer: 2400 nM

Question: For `CC(Cc1ccc2c(c1)OCO2)CN1CC2CCCCC2C(C(=O)N2CCN(c3cccc(Cl)n3)CC2)C1` (centres undefined), which Kd [1] is on record?
Answer: 407 nM

Question: For `CC(Cc1ccc2c(c1)OCO2)CN1CC2CCCCC2C(C(=O)N2CCN(c3cccc4nncn34)CC2)C1` (centres undefined), which Kd [1] is on record?
Answer: 2690 nM

Question: For `CCNc1ccc(C[C@H](C)CN2C[C@@H]3CCCC[C@@H]3[C@H](C(=O)N3CCN(c4ccc(F)c(F)c4)CC3)C2)cn1`, which Kd [2] is on record?
Answer: 1910 nM

Question: And the Kd [1]?
Answer: 28.8 nM

Question: Which Kd [2] does the source give for `C[C@@H](Cc1ccc2ncnn2c1)CN1C[C@@H]2CCCC[C@@H]2[C@H](C(=O)N2CCN(c3ccc(F)c(F)c3)CC2)C1` here?
Answer: 9120 nM

Question: What about the Kd [1] of the same compound?
Answer: 34.7 nM

Question: `COC(=O)c1cc(CC(C)CN2C[C@@H]3CCCC[C@@H]3[C@H](C(=O)N3CCN(c4ccc([N+](=O)[O-])cc4)CC3)C2)cc(C(=O)OC)c1` (mixture of isomers) was tested. Which Kd [2] did it give?
Answer: 398 nM

Question: And the Kd [1]?
Answer: 1.35 nM

Question: How did the Kd [1] turn out when `CC(Cc1ccc2c(c1)OCO2)CN1CC2CCCCC2C(C(=O)N2CCN(c3ccc4nsnc4n3)CC2)C1` (centres undefined) was run?
Answer: 95.5 nM

Question: For `CC(Cc1ccc2c(c1)OCO2)CN1CC2CCCCC2C(C(=O)N2CCN(c3cc4nccnc4cn3)CC2)C1` (centres undefined), which Kd [1] is on record?
Answer: 1580 nM

Question: How did the Kd [2] turn out when `CC(Cc1ccc2c(c1)OCO2)CN1CCCC(C(=O)N2CCN(c3ccc([N+](=O)[O-])cc3)CC2)C1` (racemic) was run?
Answer: 102 nM

Question: What about the Kd [1] of the same compound?
Answer: 85.1 nM

Question: `CC(Cc1ccc2c(c1)OCO2)CN1CC2CCCCC2C(C(=O)N2CCN(c3ccc4nccn4n3)CC2)C1` (centres undefined) was tested. Which Kd [1] did it give?
Answer: 240 nM

Question: Which Kd [2] does the source give for `CC(Cc1ccc2c(c1)OCO2)CN1C[C@H]2CCCC[C@H]2[C@@H](C(=O)N2CCN(c3ccc([N+](=O)[O-])cc3)CC2)C1` (mixture of isomers) here?
Answer: 912 nM

Question: What about the Kd [1] of the same compound?
Answer: 11 nM

Question: What about the Ratio (Homo sapiens [11]) of the same compound?
Answer: 100

Question: With `CC(Cc1ccc2c(c1)OCO2)CN1CC2CCCCC2C(C(=O)N2CCN(c3ccc(F)cc3)CC2)C1` (centres undefined) as the compound, how does the Kd [1] read?
Answer: 57.5 nM

Question: Which Kd [1] does the source give for `CC(Cc1ccc2c(c1)OCO2)CN1CC2CCCCC2C(C(=O)N2CCN(c3ccc4nonc4c3)CC2)C1` (centres undefined) here?
Answer: 20 nM

Question: How did the Kd [1] turn out when `CC(Cc1ccc2c(c1)OCO2)CN1CC2CCCCC2C(C(=O)N2CCN(c3cccc4nsnc34)CC2)C1` (centres undefined) was run?
Answer: 191 nM

Question: How did the Kd [2] turn out when `CC(Cc1ccc2c(c1)OCO2)CN1C[C@H]2CCCC[C@H]2[C@H](C(=O)N2CCN(c3ccc([N+](=O)[O-])cc3)CC2)C1` (mixture of isomers) was run?
Answer: 6170 nM

Question: What about the Kd [1] of the same compound?
Answer: 1120 nM

Question: What does the source list for `CN(CCC(=O)N1CCN(c2ccc([N+](=O)[O-])cc2)CC1)CCC1c2ccccc2-c2ccccc21`?
Answer: Kd [2]: 7.59 nM; Kd [1]: 1050 nM
